Key:
[1] = test system: Human immunodeficiency virus 1; experiment: Antiviral activity against HIV1 NL4-3 in human MT4 cells assessed as inhibition of virus-induced cytopathogenicity by MTT assay; assay type: functional, organism-based; conditions: Human immunodeficiency virus 1, NL4-3, MT4
In short: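 MT-4 lymphoid cells infected with wild-type HIV-1 NL4-3 in the presence of a range of compound concentrations. Viable cells were counted by MTT colorimetric read-out at day 5 post-infection. EC50 is the concentration giving 50% protection from virus-induced cytopathic effect. Means ± SD from at least two or three experiments.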

[2] = Cytotoxicity against human MT4 cells by MTT assay; assay type: cell-based
In short: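 Mock-infected MT-4 cells were exposed to a range of compound concentrations. Viability was read by MTT at day 5. CC50 is the concentration that kills 50% of uninfected cells. The top concentration was limited by compound precipitation in culture medium. Means ± SD from at least two or three experiments.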

[3] = Selectivity index, ratio of CC50 for human MT4 cells to EC50 for HIV1 NL4-3; assay type: toxicity, cell-based; conditions: read-out: Ratio CC50/EC50
In short: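 Computed as CC50/EC50. CC50 comes from MTT viability of mock-infected MT-4 cells and EC50 from MTT protection of NL4-3-infected MT-4 cells, both read at day 5.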

[4] = test system: Human immunodeficiency virus 1; experiment: Antiviral activity against HIV1 isolates with reverse transcriptase K103N mutation in human MT4 cells assessed as inhibition of virus-induced cytopathogenicity by MTT assay; assay type: functional, organism-based; conditions: Human immunodeficiency virus 1, MT4
In short: (§1)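 MT-4 lymphoid cells infected with HIV-1 carrying RT K103N, Y181C or Y188L, in the presence of different drug concentrations. Viable cells counted at day 5 postinfection by MTT colorimetric assay. EC50 is the concentration that inhibits 50% of the HIV-induced cytopathic effect.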

[5] = test system: Human immunodeficiency virus 1; experiment: Antiviral activity against HIV1 isolates with reverse transcriptase Y181C mutation in human MT4 cells assessed as inhibition of virus-induced cytopathogenicity by MTT assay; assay type: functional, organism-based; conditions: Human immunodeficiency virus 1, MT4; in short: as §1
[6] = test system: Human immunodeficiency virus 1; experiment: Resistance index, ratio of EC50 for drug-resistant HIV1 isolate with reverse transcriptase Y181C mutation to EC50 for wild type HIV1 NL4-3; assay type: functional
In short: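 Fold resistance is the EC50 against the K103N, Y181C or Y188L mutant strain divided by the EC50 against wt NL4-3. Each EC50 is from MT-4 cells infected in the presence of different drug concentrations, with viability read by MTT at day 5 postinfection.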

[7] = test system: Human immunodeficiency virus 1; experiment: Antiviral activity against HIV1 isolates with reverse transcriptase Y188L mutation in human MT4 cells assessed as inhibition of virus-induced cytopathogenicity by MTT assay; assay type: functional, organism-based; conditions: Human immunodeficiency virus 1, MT4; in short: as §1
[8] = test system: Human immunodeficiency virus 1; experiment: Resistance index, ratio of ID50 for reverse transcriptase K103N mutant to IC50 for wild-type HIV1 sreverse transcriptase
In short: (§2)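 Recombinant wt and K103N, L100I or Y181I HIV-1 RT (>95% pure), 2-4 nM. RNA-dependent DNA polymerase assay on 0.5 µg poly(rA)/oligo(dT) 10:1 (0.3 µM 3'-OH ends) with 10 µM [3H]-dTTP and 8% final DMSO. Aliquots taken every 2 min. Inhibitor range 0.2-5× ID50, fitted to a noncompetitive model. Fold resistance is mutant ID50 divided by wt ID50.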

[9] = test system: Human immunodeficiency virus 1; experiment: Resistance index, ratio of ID50 for reverse transcriptase Y181I mutant to IC50 for wild-type HIV1 reverse transcriptase; in short: as §2
[10] = target: Human immunodeficiency virus type 1 reverse transcriptase (Human immunodeficiency virus 1) (UniProt Q72547)
[11] = test system: Human immunodeficiency virus type 1 reverse transcriptase (Human immunodeficiency virus 1), Q72547 [K103N]
[12] = test system: Human immunodeficiency virus type 1 reverse transcriptase (Human immunodeficiency virus 1), Q72547 [Y181I]
[13] = test system: Human immunodeficiency virus type 1 reverse transcriptase (Human immunodeficiency virus 1), Q72547 [L100I]

Row | Structure (SMILES) | EC50 [1] | CC50 [2] | selectivity ratio [3] | EC50 [4] | EC50 [5] | Ratio EC50 [6] | EC50 [7] | Ratio [8] | Ratio [9] | ID50 [10] | ID50 [11] | ID50 [12] | ID50 [13]
1 | O=C(CSc1nc(Cc2c(F)cccc2Cl)cc(=O)[nH]1)c1ccc(F)cc1 | 0.29 µM | > 61 µM | > 210 | > 61 µM | 13.9 µM | 48 | > 61 µM | 22 | 10 | 0.93 µM | 20.7 µM | 9.2 µM | > 40 µM
2 | Cc1c(Cc2c(F)cccc2F)nc(SCc2cccnc2)[nH]c1=O | 5.9 µM | > 70 µM | > 12 |  |  |  |  |  |  |  |  |  | 
3 | COc1ccc(C(=O)CSc2nc(Cc3c(F)cccc3Cl)c(C(C)C)c(=O)[nH]2)cc1 | 0.001 µM | > 11 µM | > 11000 | > 11 µM | 0.16 µM | 160 | > 11 µM |  |  | 0.0007 µM | > 40 µM | > 40 µM | > 40 µM
4 | COc1ccc(C(=O)CSc2nc(Cc3cccc4ccccc34)c(C(C)C)c(=O)[nH]2)cc1 | 0.03 µM | 203 µM | 6770 |  |  |  |  |  |  |  |  |  | 
5 | Cc1cc(C)cc(CSc2nc(Cc3c(F)cccc3F)c(C)c(=O)[nH]2)c1 | 14 µM | > 65 µM | > 5 |  |  |  |  |  |  |  |  |  | 
6 | COc1ccc(C(=O)CSc2nc(Cc3c(Cl)cccc3Cl)c(C)c(=O)[nH]2)cc1 | 0.067 µM | > 56 µM | > 836 | > 56 µM | 1.2 µM | 18 | > 56 µM |  | 5 | 0.094 µM | > 40 µM | 0.46 µM | > 40 µM
7 | O=c1cc(Cc2c(F)cccc2F)nc(SCc2c(F)cccc2F)[nH]1 | 1 µM | > 66 µM | > 66 |  |  |  |  |  |  |  |  |  | 
8 | O=C(CSc1nc(Cc2c(F)cccc2F)cc(=O)[nH]1)c1ccc([N+](=O)[O-])cc1 | 8.4 µM | 22 µM | > 3 |  |  |  |  |  |  |  |  |  | 
9 | CC(C)c1c(Cc2c(Cl)cccc2Cl)nc(SCC(=O)c2ccc(F)cc2)[nH]c1=O | 0.064 µM | > 54 µM | > 844 | > 54 µM | > 54 µM |  | > 54 µM |  | 1530 | 0.02 µM |  | 30.6 µM | 
10 | Cc1c(Cc2c(F)cccc2F)nc(SCc2ccc([N+](=O)[O-])cc2)[nH]c1=O | 1.2 µM | > 37 µM | > 31 |  |  |  |  |  |  |  |  |  | 
11 | O=c1cc(Cc2c(F)cccc2F)nc(SCc2ccccc2)[nH]1 | 0.1 µM | > 73 µM | > 730 |  |  |  |  |  |  |  |  |  | 
12 | Cc1c(Cc2c(F)cccc2F)nc(SCc2ccccn2)[nH]c1=O | 10.1 µM | > 70 µM | > 7 |  |  |  |  |  |  |  |  |  | 
13 | O=c1cc(Cc2c(F)cccc2F)nc(SCCCc2ccccc2)[nH]1 | 0.2 µM | 32 µM | 160 |  |  |  |  |  |  |  |  |  | 
14 | CC(C)c1c(Cc2c(F)cccc2Cl)nc(SCC(=O)c2ccc(F)cc2)[nH]c1=O | 0.004 µM | > 56 µM | > 14000 | > 56 µM | 0.56 µM | 140 | > 55 µM | 1670 |  | 0.024 µM | 40 µM | > 40 µM | 
15 | O=C(CSc1nc(Cc2c(F)cccc2F)cc(=O)[nH]1)c1ccccc1 | 1 µM | > 67 µM | > 67 |  |  |  |  |  |  |  |  |  | 
16 | Cc1c(Cc2c(F)cccc2F)nc(SC(C)C)[nH]c1=O | 0.006 µM | > 77 µM | > 12800 |  |  |  |  |  |  |  |  |  | 
17 | CC(C)Sc1nc(Cc2c(F)cccc2F)cc(=O)[nH]1 | 0.017 µM | > 84 µM | > 4940 |  |  |  |  |  |  |  |  |  | 
18 | O=C1Nc2ccc(Cl)cc2[C@@](C#CC2CC2)(C(F)(F)F)O1 [EFAVIRENZ] | 0.007 µM | > 3 µM |  | 0.39 µM | 0.044 µM |  |  |  |  |  |  |  | 
19 | Cc1ccc(CSc2nc(Cc3c(F)cccc3F)c(C)c(=O)[nH]2)c(C)c1 | 0.4 µM | > 65 µM | > 162 |  |  |  |  |  |  |  |  |  | 
20 | O=c1cc(Cc2c(F)cccc2F)nc(Sc2ccccc2)[nH]1 | 1.4 µM | > 76 µM | > 54 |  |  |  |  |  |  |  |  |  | 
21 | O=C(CSc1nc(Cc2c(F)cccc2F)cc(=O)[nH]1)c1ccc(Cl)cc1 | 9.8 µM | > 61 µM | > 6 |  |  |  |  |  |  |  |  |  | 
22 | O=c1cc(Cc2c(F)cccc2F)nc(SCCc2ccccc2)[nH]1 | 0.3 µM | > 70 µM | > 233 |  |  |  |  |  |  |  |  |  | 
23 | COc1ccc(C(=O)CSc2nc(Cc3c(Cl)cccc3Cl)c(C(C)C)c(=O)[nH]2)cc1 | 0.0004 µM | > 14 µM | > 35000 | > 14 µM | 0.23 µM | 575 | > 14 µM |  | 1220 | 0.014 µM | > 40 µM | 17.1 µM | > 40 µM
24 | CC(=O)CSc1nc(Cc2c(F)cccc2F)cc(=O)[nH]1 | 3.1 µM | > 81 µM | > 26 |  |  |  |  |  |  |  |  |  | 
25 | Cc1c(Cc2c(F)cccc2F)nc(SCc2ccccc2)[nH]c1=O | 0.13 µM | > 70 µM | > 538 |  |  |  |  |  |  |  |  |  | 
26 | COc1ccc(C(=O)CSc2nc(Cc3c(Cl)cccc3Cl)cc(=O)[nH]2)cc1 | 1.22 µM | > 11 µM | > 9 | > 11 µM | > 11 µM |  | > 11 µM | 694 | 2 | 0.054 µM | 37.5 µM | 0.11 µM | > 40 µM
27 | Cc1c(Cc2c(F)cccc2F)nc(SCc2ccncc2)[nH]c1=O | 0.06 µM | > 70 µM | > 1170 |  |  |  |  |  |  |  |  |  | 

From ChEMBL document CHEMBL1155883, “5-Alkyl-6-benzyl-2-(2-oxo-2-phenylethylsulfanyl)pyrimidin-4(3H)-ones, a series of anti-HIV-1 agents of the dihydro-alkoxy-benzyl-oxopyrimidine family with peculiar structure-activity relationship profile” (J Med Chem, 2008)
